{
  "source": "ChEMBL document CHEMBL3997769",
  "about": "“Discovery and preclinical evaluation of 7-benzyl-N-(substituted)-pyrrolo[3,2-d]pyrimidin-4-amines as single agents with microtubule targeting effects along with triple-acting angiokinase inhibition as antitumor agents” (Bioorg Med Chem, 2017)",
  "key": {"CCRF-CEM": {"test_system": "CCRF-CEM", "assay": "Growth inhibition of human CCRF-CEM cells incubated for 48 hrs by sulforhodamine B assay", "format": "functional"}, "Bos taurus": {"species_on_record": "Bos taurus", "assay": "Displacement of [3H]colchicine from bovine brain tubulin at 5 uM measured after 10 mins by liquid scintillation counting method relative to control"}, "A-431": {"test_system": "A-431", "assay": "Cytotoxicity against human A431 cells", "format": "functional, cell-based"}, "RPMI-8226": {"test_system": "RPMI-8226", "assay": "Growth inhibition of human RPMI8226 cells incubated for 48 hrs by sulforhodamine B assay", "format": "functional", "settings": "RPMI-8226, 48 h"}, "SR": {"test_system": "SR", "assay": "Growth inhibition of human SR cells incubated for 48 hrs by sulforhodamine B assay", "format": "functional"}, "NCI-H23": {"test_system": "NCI-H23", "assay": "Growth inhibition of human NCI-H23 cells incubated for 48 hrs by sulforhodamine B assay", "format": "functional", "settings": "NCI-H23, 48 h"}, "NCI-H460": {"test_system": "NCI-H460", "assay": "Growth inhibition of human NCI-H460 cells incubated for 48 hrs by sulforhodamine B assay", "format": "functional", "settings": "NCI-H460, 48 h"}, "HCC 2998": {"test_system": "HCC 2998", "assay": "Growth inhibition of human HCC2998 cells incubated for 48 hrs by sulforhodamine B assay", "format": "functional", "settings": "HCC 2998, 48 h"}, "HT-29": {"test_system": "HT-29", "assay": "Growth inhibition of human HT-29 cells incubated for 48 hrs by sulforhodamine B assay", "format": "functional", "settings": "HT-29, 48 h"}, "SF-295": {"test_system": "SF-295", "assay": "Growth inhibition of human SF295 cells incubated for 48 hrs by sulforhodamine B assay", "format": "functional", "settings": "SF-295, 48 h"}, "SNB-19": {"test_system": "SNB-19", "assay": "Growth inhibition of human SNB19 cells incubated for 48 hrs by sulforhodamine B assay", "format": "functional", "settings": "SNB-19, 48 h"}, "M14": {"test_system": "M14", "assay": "Growth inhibition of human M14 cells incubated for 48 hrs by sulforhodamine B assay", "format": "functional", "settings": "M14, 48 h"}, "MDA-MB-435": {"test_system": "MDA-MB-435", "assay": "Growth inhibition of human MDA-MB-435 cells incubated for 48 hrs by sulforhodamine B assay", "format": "functional", "settings": "MDA-MB-435, 48 h"}, "UACC-257": {"test_system": "UACC-257", "assay": "Growth inhibition of human UACC257 cells incubated for 48 hrs by sulforhodamine B assay", "format": "functional", "settings": "UACC-257, 48 h"}, "UACC-62": {"test_system": "UACC-62", "assay": "Growth inhibition of human UACC62 cells incubated for 48 hrs by sulforhodamine B assay", "format": "functional", "settings": "UACC-62, 48 h"}, "IGROV-1": {"test_system": "IGROV-1", "assay": "Growth inhibition of human IGROV1 cells incubated for 48 hrs by sulforhodamine B assay", "format": "functional", "settings": "IGROV-1, 48 h"}, "NCI/ADR-RES": {"test_system": "NCI/ADR-RES", "assay": "Growth inhibition of human NCI/ADR-RES cells incubated for 48 hrs by sulforhodamine B assay", "format": "functional"}, "SK-OV-3": {"test_system": "SK-OV-3", "assay": "Growth inhibition of human SKOV3 cells incubated for 48 hrs by sulforhodamine B assay", "format": "functional", "settings": "SK-OV-3, 48 h"}, "ACHN": {"test_system": "ACHN", "assay": "Growth inhibition of human ACHN cells incubated for 48 hrs by sulforhodamine B assay", "format": "functional"}, "MDA-MB-231": {"test_system": "MDA-MB-231", "assay": "Growth inhibition of human MDA-MB-231 cells incubated for 48 hrs by sulforhodamine B assay", "format": "functional", "settings": "MDA-MB-231, 48 h"}, "Hs-578T": {"test_system": "Hs-578T", "assay": "Growth inhibition of human Hs578T cells incubated for 48 hrs by sulforhodamine B assay", "format": "functional"}, "MDA-MB-468": {"test_system": "MDA-MB-468", "assay": "Growth inhibition of human MDA-MB-468 cells incubated for 48 hrs by sulforhodamine B assay", "format": "functional", "settings": "MDA-MB-468, 48 h"}, "4T1": {"test_system": "4T1", "assay": "Antitumor activity against luciferase/GFP-tagged mouse 4T1 cells implanted in Balb/cJ mouse assessed as reduction in lung metastasis at 50 mg/kg, ip administered three times weekly by fluorescence microscopic method", "format": "functional, organism-based", "outline": "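Orthotopic 4T1-Luc2-GFP allograft in the mammary fat pad of female BALB/cJ mice; IP treatment in 5% Pharmasolve/5% Solutol HS in saline began one week after implantation. At study end, lungs were excised from mice euthanized under isoflurane and imaged with a GFP-filter fluorescence dissecting microscope; GFP-positive metastases per lung counted. n = 9-10.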"}},
  "note": "Active and inactive are the calls of the source. The rule behind the calls is not given here.",
  "data": [
    {"smiles": "COc1ccc(N(C)c2nc(C)nc3c(Cc4ccccc4)cn(C)c23)cc1.Cl", "values": [
      {"measurement": "GI50", "setting": "CCRF-CEM", "value": 33.5, "unit": "nM"},
      {"measurement": "inhibition", "setting": "Bos taurus", "value": 92, "unit": "%"},
      {"measurement": "IC50", "setting": "A-431", "value": 1200, "unit": "nM"},
      {"measurement": "GI50", "setting": "RPMI-8226", "value": 36.9, "unit": "nM"},
      {"measurement": "GI50", "setting": "SR", "value": 33.8, "unit": "nM"},
      {"measurement": "GI50", "setting": "NCI-H23", "value": 45.8, "unit": "nM"},
      {"measurement": "GI50", "setting": "NCI-H460", "value": 38.7, "unit": "nM"},
      {"measurement": "GI50", "setting": "HCC 2998", "value": 71.1, "unit": "nM"},
      {"measurement": "GI50", "setting": "HT-29", "value": 35.1, "unit": "nM"},
      {"measurement": "GI50", "setting": "SF-295", "value": 30.4, "unit": "nM"},
      {"measurement": "GI50", "setting": "SNB-19", "value": 54.7, "unit": "nM"},
      {"measurement": "GI50", "setting": "M14", "value": 29.5, "unit": "nM"},
      {"measurement": "GI50", "setting": "MDA-MB-435", "value": 21.4, "unit": "nM"},
      {"measurement": "GI50", "setting": "UACC-257", "value": 78.2, "unit": "nM"},
      {"measurement": "GI50", "setting": "UACC-62", "value": 475, "unit": "nM"},
      {"measurement": "GI50", "setting": "IGROV-1", "value": 95.8, "unit": "nM"},
      {"measurement": "GI50", "setting": "NCI/ADR-RES", "value": 32.8, "unit": "nM"},
      {"measurement": "GI50", "setting": "SK-OV-3", "value": 45.4, "unit": "nM"},
      {"measurement": "GI50", "setting": "ACHN", "value": 172, "unit": "nM"},
      {"measurement": "GI50", "setting": "MDA-MB-231", "value": 63.7, "unit": "nM"},
      {"measurement": "GI50", "setting": "Hs-578T", "value": 62.3, "unit": "nM"},
      {"measurement": "GI50", "setting": "MDA-MB-468", "value": 30.1, "unit": "nM"},
      {"measurement": "Activity", "setting": "4T1", "value": "Active"}
    ]}
  ]
}
